# PfHsp90 yeast 2: growth inhibition of PfHsp90-expressing yeast, primary screen, antimalarial PfHsp90 inhibitor project, S. cerevisiae, BacTiter-Glo luminescence, single point, set 2 | 310,000 compounds, 0.32% hits | BacTiter-Glo ATP, 48 h; yeast lacking PDR1 and PDR3 efflux regulators | AID 504621, 2011 | inhibition, % at 9.4 µM;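 active = every replicate shows inhibition above about 80%, whatever the replicate mean, limit read from the data; inconclusive = mean inhibition reaches the set limit but some replicate falls short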
# SKKanGAS inh: S. pyogenes SKKanGAS growth inhibitors in kanamycin, primary screen, streptokinase expression inhibitor project, SKKanGAS strain, BacTiter-Glo luminescence. 6 h. inhibition, % at 7.5 µM. 300,000 compounds, 1.3% hits. AID 1662, 2009;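 active = mean replicate score, as percent of positive control median, at least 50; inconclusive = mean below 50 but one replicate at or above 50; inactive = mean and every replicate below 50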;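 also: strain carries kanamycin resistance gene driven by streptokinase promoter and grows in 40 µg/ml kanamycin; loss of luminescence reflects streptokinase promoter inhibition or plain growth inhibition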
# FN deposit inh: inhibitors of fibronectin matrix deposition, primary screen, AH1F cells, Alexa488-fibronectin fluorescence, plate reader; 350,000 compounds, 0.086% hits; AH1F fibroblasts, overnight; AID 743247, 2014; inhibition, % at 12.6 µM;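 active = mean inhibition across replicates of 30% or more, regardless of how many single replicates reach that level; inconclusive = mean under 30% yet at least half of replicates reach 30%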
#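 Measured by – fluorescence 485/525 nm · System – AH1F fibroblast monolayer, labelled fibronectin deposition · Amount – 10000 cells per well · Buffer or medium – serum-reduced DMEM (2% serum) · Doses – single dose, pinned · Also added – fluorescent fibronectin at 24 nM final · Schedule – 1 h cell attachment, overnight exposure to compound and label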
# PglD DTNB: C. jejuni PglD acetyltransferase inhibitors, primary screen, biochemical, DTNB colorimetric, single point | AID 602405, 2012 | inhibition, % at 12.5 µM | UDP-N-acetylbacillosamine N-acetyltransferase PglD (Campylobacter jejuni) | purified PglD enzyme, DTNB colorimetric CoA detection | 360,000 compounds, 0.098% hits; in the data active = inhibition above about 16%, passing the limit was not always enough; inconclusive = no clear call, values can overlap the other calls
# Rtt109 HAT inh: inhibitors of C. albicans Rtt109/Vps75 HAT, primary screen, biochemical, ThioGlo CoA-SH fluorescence, plate reader; Histone acetyltransferase RTT109 (Candida albicans (strain SC5314 / ATCC MYA-2876)), …; purified Rtt109/Vps75, 4 h; inhibition, % at 34.9 µM; 330,000 compounds, 0.16% hits; AID 540336, 2011;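 active = inhibition of at least 50% in every replicate; inconclusive = best replicate reaches 50% inhibition but some replicates fall short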
# Target sequence (Q5AAJ8 whole entry, looked up): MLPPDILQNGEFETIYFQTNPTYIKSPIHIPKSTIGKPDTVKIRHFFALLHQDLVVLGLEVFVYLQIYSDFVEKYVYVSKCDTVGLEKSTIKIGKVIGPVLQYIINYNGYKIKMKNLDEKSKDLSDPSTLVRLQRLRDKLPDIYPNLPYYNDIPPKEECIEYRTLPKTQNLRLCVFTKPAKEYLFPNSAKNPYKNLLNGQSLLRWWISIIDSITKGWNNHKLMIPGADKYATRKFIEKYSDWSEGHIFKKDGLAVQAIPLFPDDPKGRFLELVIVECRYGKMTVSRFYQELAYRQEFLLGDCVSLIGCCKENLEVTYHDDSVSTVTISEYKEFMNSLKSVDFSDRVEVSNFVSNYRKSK
# CSC inhib: cancer stem cell viability inhibitors, primary screen, luminescence; cancer stem cell-like cells viability; inhibition, % at 7.5 µM; 300,000 compounds, 1.1% hits; AID 2717, 2010; in the data active = inhibition above about 75%; inconclusive = no clear call, values can overlap the other calls; tested in HMLE shEcad cells
# Hits are given with their value; n = inactive; u = inconclusive; x = not tested or not shown. Only some compounds are listed: those with a hit (about 1.7% of all), similar ones and a draw of the others.
SMILES,PfHsp90 yeast 2,SKKanGAS inh,FN deposit inh,PglD DTNB,Rtt109 HAT inh,CSC inhib
CCN1CCN(CCNC(=O)Nc2ccc([N+](=O)[O-])cc2)CC1,n,n,n,n,n,n
O=C(COC(=O)c1cc([N+](=O)[O-])ccc1N1CCOCC1)Nc1ccc(Cl)cn1,n,n,x,n,n,86
O=C(N[C@@H]1CC[C@H](CCn2cc(C3CC3)nn2)O[C@@H]1CO)c1cccnc1,x,x,n,n,x,x
CCOC(=O)C1CCN(C(=O)c2ccc3c(c2)NC(=O)/C(=C\c2cccc(C)c2)S3)CC1,n,u,n,n,n,n
COc1cccc(C2C3=C(N=c4s/c(=C\c5ccc(OCC(=O)O)cc5)c(=O)n42)c2ccccc2CC3)c1 (centres undefined),x,102,x,x,x,n
O=C1/C(=C/c2cccnc2)CCC/C1=C\c1cccnc1,x,x,n,x,x,103
COc1ccc(-c2cc(-c3ccccc3)nc(NN)n2)cc1OC,n,n,n,n,n,n
C[C@@H]1CCCCO[C@H](CN(C)C(=O)Nc2cccc3ccccc23)[C@@H](C)CN([C@@H](C)CO)C(=O)c2cc(NS(=O)(=O)c3cn(C)cn3)ccc2O1,x,x,x,n,x,x
CCOC(=O)c1cc(-c2ccc3c(c2)OCCO3)nc2c1c(C)nn2CCC#N,n,80.6,x,n,n,n
CN1C(=O)c2cc(NC(=O)c3cccs3)ccc2OC[C@H]2O[C@H](CC(=O)NCC(F)(F)F)CC[C@@H]21,x,x,n,n,x,x
O=C1S/C(=C\c2ccc(N3CCOCC3)o2)C(=O)N1Cc1c(F)cccc1Cl,97.0,n,x,n,n,n
CC(C)CC(c1nnnn1Cc1cccs1)N1CCN(c2nc3ccccc3s2)CC1 (centres undefined),n,n,n,n,n,n
CSc1nc2nccc(-c3ccc(Oc4ccccc4)cc3)n2n1,n,x,x,n,n,n
CCN(CC)S(=O)(=O)c1cccc(NC(=O)c2ccc(Br)cc2)c1,96,n,x,x,n,n
O=C(Nc1ccc(OC(F)F)cc1)c1ncc(Cl)c(Cl)c1Cl,n,n,n,x,n,n
Cc1cc([N+](=O)[O-])ccc1-c1ccc(/C=N/NC(=O)c2ccc(Br)o2)o1,n,n,n,n,n,88
CO[C@@H]1CN(C)C(=O)c2ccc(NC(=O)C3CCCC3)cc2OC[C@H](C)N(C(=O)CC2CC2)C[C@H]1C,x,x,n,n,x,x
CCCNC(=O)Nc1ccc2c(c1)C(=O)N(C)C[C@@H](OC)[C@@H](C)CN(C(=O)c1ccccc1F)[C@@H](C)CO2,x,x,n,n,x,x
COc1ccc(Cn2nnnc2C(C(C)C)N(Cc2ccco2)Cc2cccs2)cc1 (centres undefined),n,n,x,n,n,77
COc1cccc(CN(C)C[C@@H]2OCc3cnnn3CCCC(=O)N([C@H](C)CO)C[C@@H]2C)c1,x,x,n,x,x,x
CCOc1cc(C2NN=C(c3ccc(C)cc3)S2)ccc1O (centres undefined),n,x,n,x,n,105
OC(CNCCc1ccc(C(F)(F)F)cc1)COc1cccc2ccccc12 (centres undefined),x,n,n,x,n,96
CCN(CC)c1ccc(/C=N/NC(=O)c2nnn(-c3nonc3N)c2C(C)C)c(O)c1,n,58.6,n,n,n,n
Cc1ccccc1-c1cc(C(=O)Nc2sc(C(=O)OC(C)C)c(C)c2C#N)c2ccccc2n1,n,59,n,n,n,111
Cc1ccc(CS(=O)Cc2ccc(C(=O)NC3CCCC(C)C3C)o2)cc1 (centres undefined),n,n,30,n,n,n
SMILES,PfHsp90 yeast 2,SKKanGAS inh,FN deposit inh,PglD DTNB,Rtt109 HAT inh,CSC inhib
O=C(/C=C/c1ccccc1)NC(NC(=S)Nc1cc(Cl)ccc1Cl)C(Cl)(Cl)Cl (centres undefined),n,52,x,x,n,u
Cc1cc(C)c2c(=O)n(CC(=O)Nc3ccc(Cl)cc3)sc2n1,n,n,n,x,x,u
COc1cccc(-c2c(C#N)c(N)nc3c2c(C)nn3-c2ccccc2)c1O,n,n,n,n,n,n
COc1cc(/C=C2\SC(=S)NC2=O)ccc1OS(=O)(=O)c1ccccc1,x,n,x,x,x,97
Cc1ccc(NC(=O)Cn2sc3nc(C)cc(C)c3c2=O)c(Cl)c1,n,n,n,n,154,n
Cc1cccc(Cc2cnc(N3C(=N)SC(C)C3=O)s2)c1 (centres undefined),n,93,n,x,n,n
CCn1c(SCC(=O)Nc2cccc(NC(C)=O)c2)nnc1-c1ccco1,n,n,n,n,n,n
COc1cc(OC)c2cc(C(=O)N/N=C/c3cccc(OC)c3O)[nH]c2c1,n,n,n,n,x,125.5
COc1ccc2c3c(ccc2c1)C(=O)/C(=C/O)CC3,107,x,n,x,n,x
O=C(CCC(=O)N1CCN(c2ccc(O)cc2)CC1)c1cccs1,n,n,n,x,n,n
CO[C@@H]1CN(C)C(=O)c2cc(NS(=O)(=O)c3cn(C)cn3)ccc2OC[C@@H](C)N(CCC(F)(F)F)C[C@@H]1C,x,x,x,n,x,x
CCCCNc1c(-c2cccc(-c3cc(C(C)=O)cs3)c2)nc2ccc(C)cn12,n,53,n,n,n,125
C[C@H](CO)N1C[C@H](C)[C@H](CN(C)S(=O)(=O)c2cn(C)cn2)Oc2ncc(-c3ccc(F)cc3)cc2C1=O,x,x,n,x,x,x
CCCOc1ccc(C2C(C(=O)c3cc4ccccc4o3)=C(O)C(=O)N2c2cc(C)on2)cc1 (centres undefined),n,n,n,n,n,n
Cn1cc([N+](=O)[O-])c(C(=O)Nc2cc(Oc3ccccc3)cc([N+](=O)[O-])c2)n1,n,n,40,x,n,96
O=C(O)c1ccc(/C=C2\SC(=S)N(NC(=O)c3ccccc3[N+](=O)[O-])C2=O)cc1,n,n,n,n,n,n
C[C@@H]1CN([C@@H](C)CO)S(=O)(=O)c2ccc(-c3cccc(C#N)c3)cc2O[C@H]1CN(C)C(=O)c1cccnc1,x,x,n,n,x,x
Cc1cccc(N2CCN(C(=O)Cn3sc4nc(C)cc(C)c4c3=O)CC2C)c1 (centres undefined),167,n,x,n,159,n
CN1CCN(C(=O)[C@@H]2[C@@H](CO)[C@@H]3Cn4c(ccc(C5=CCCCC5)c4=O)[C@H]2N3S(C)(=O)=O)CC1,x,x,x,n,x,x
O=C(OCn1ncc(Br)c(Br)c1=O)c1ccc(F)cc1,99.1,n,x,n,n,n
C[C@H](NC(=O)[C@@H]1[C@@H](CO)[C@@H]2Cn3c(cccc3=O)[C@@H]2N1S(C)(=O)=O)c1ccccc1,x,x,x,n,x,x
Nc1cc(Cl)ccc1Oc1ccc2ccccc2c1,n,n,x,x,n,83
COc1cc(/C=C2/SC(=S)NC2=O)ccc1OS(=O)(=O)c1ccc(C)cc1,n,n,x,x,n,102
CCCCNC(=O)Nc1nc2ccc(CC)cc2s1,x,n,34,x,n,n
